Measurements taken from paper PMC8026699 (Cancer research, 2021).

How the values were obtained:
BT474 cells = assay: Growth of BT474 cells; format: cell-based, human; settings: BT474, 10 μM, 72 hours, H1 conditions, 200 μM sodium acetate
Brpkp110 cells = assay: 13C2-acetate labeling of palmitate in Brpkp110 cells; format: cell-based, mouse; settings: Brpkp110, N10 and H1, 24 hr, 100 μM 13C2-acetate
Method in brief: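 Cells labeled 24 h with 100 μM 13C2-acetate in SMEM under N10 (normoxia, 10% dialyzed FBS) or H1 (1% O2, 1% dialyzed FBS). Vehicle or test compound present; for BT474 in H1, a 10-fold dilution series. Lipids extracted with methanol/chloroform/PBS, saponified in 0.3 M KOH/90% methanol at 70°C for 1 h, then hexane-extracted. Palmitate labeling read by C18 reverse-phase LC-MS. n = 3, mean ± S.D.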

Brpkp110 tumors = assay: Brpkp110 tumor growth in NSG mice; format: in vivo, mouse
Method in brief: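 Brpkp110 cells (5×10^5 in PBS:Matrigel) implanted subcutaneously in 5–6-week-old female NSG mice, then randomized. Daily dosing: vehicle (10% DMSO, 20% solutol, 70% water with 0.5% Tween20) or 100 mg/kg test compound. Volume (L × W²)/2 from calipers thrice weekly. Resected tumors: formalin-fixed, paraffin-embedded, citrate steam retrieval, H2O2 block, Ki67 antibody, DAB with hematoxylin counterstain.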

SKBr3 cells [1] = assay: Growth of SKBr3 cells; format: cell-based, human; settings: SKBr3, 10 μM, 72 hours, H1 conditions, 200 μM sodium acetate
recombinant human ACSS2 = recombinant human ACSS2 (Homo sapiens, UniProt Q9NR19); assay: TranScreener AMP biochemical assay of ACSS2 activity; settings: ratio of IC50 values
Sequence of recombinant human ACSS2 (Q9NR19 whole entry): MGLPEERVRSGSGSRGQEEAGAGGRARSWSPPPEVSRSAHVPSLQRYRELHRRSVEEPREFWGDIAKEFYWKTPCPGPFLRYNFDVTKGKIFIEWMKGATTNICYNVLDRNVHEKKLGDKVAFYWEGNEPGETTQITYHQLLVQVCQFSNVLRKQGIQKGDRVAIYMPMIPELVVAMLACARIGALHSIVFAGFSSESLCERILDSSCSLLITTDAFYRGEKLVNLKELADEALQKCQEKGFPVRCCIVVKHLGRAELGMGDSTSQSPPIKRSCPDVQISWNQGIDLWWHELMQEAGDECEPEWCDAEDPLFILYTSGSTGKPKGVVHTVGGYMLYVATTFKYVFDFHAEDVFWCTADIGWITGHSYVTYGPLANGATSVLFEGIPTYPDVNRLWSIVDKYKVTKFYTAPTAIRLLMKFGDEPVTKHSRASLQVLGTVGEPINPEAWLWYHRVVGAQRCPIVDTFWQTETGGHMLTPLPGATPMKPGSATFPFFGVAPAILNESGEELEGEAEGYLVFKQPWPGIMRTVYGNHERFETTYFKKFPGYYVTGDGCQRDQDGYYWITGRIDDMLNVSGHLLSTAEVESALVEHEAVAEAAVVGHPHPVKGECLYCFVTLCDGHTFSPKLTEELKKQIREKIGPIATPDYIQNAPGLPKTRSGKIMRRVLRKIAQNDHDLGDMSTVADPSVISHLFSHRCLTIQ
Method in brief: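 Recombinant human ACSS2 at 3 nM in 30 mM HEPES pH 7.4, 140 mM NaCl, 2 mM MgCl2, 2 mM DTT, 0.005% Brij35. Test compound serially diluted in DMSO. Final substrates: 5 mM acetate, 50 μM ATP, 5 μM CoA; 120 min incubation. AMP detected by Tb-anti-AMP antibody/tracer TR-FRET after 30 min. Percent inhibition normalized to no-enzyme (100%) and DMSO (0%) wells; IC50 curves fitted from replicates.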

[2] = system: cytosolic AcCoA metabolism (UDP-GlcNAc); assay: 13C2-acetate labeling of UDP-GlcNAc in cells; format: cell-based
Method in brief: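 Cells grown 24 h in serum-like modified Eagle's medium (SMEM) with 0.1 mM uniformly labeled 13C2-acetate. Conditions were normoxia with 10% dialyzed FBS (N10) or 1% O2 hypoxia with 1% dialyzed FBS (H1). Vehicle or test compound present. Cells washed in ice-cold PBS and extracted with methanol/acetonitrile/water (5:3:2) at 4°C for 5 min. Cleared extracts analysed by HILIC LC-MS on a Q Exactive HF-X.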

BT474 tumors = assay: BT474 tumor xenograft growth; format: in vivo, mouse; settings: BT474, 100 mpk daily IP
Method in brief: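 Female NSG mice, 5–6 weeks old, received subcutaneous PBS:Matrigel grafts: BT474 at 1×10^6 (with a 60-day 17β-estradiol pellet at the neck), MDA-MB-468 at 5×10^6, or WHIM12 PDX cells at 2×10^6. Once tumors established, mice were randomized to daily IP or oral gavage. Arms: vehicle (10% DMSO, 20% solutol, 70% water with 0.5% Tween20) or 100 mg/kg test compound. Calipers thrice weekly; volume (L × W²)/2.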

[3] = Mouse liver microsomal stability; format: in vitro ADME; settings: 0.5 μM compound, 0.5 mg/mL microsomes; compared with VY-3-249
Method in brief: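 Incubations: 0.5 μM compound, 0.5 mg/mL liver microsomes, NADPH-regenerating system, potassium phosphate pH 7.4. Timed aliquots quenched in acetonitrile with internal standard; no-cofactor controls run. LC-MS/MS analyte/internal-standard peak-area ratios. Elimination constant fitted by nonlinear regression; t1/2 from k = 0.693/t1/2. CLint scaled with 48 (mouse) or 39.7 (human) mg protein/g liver. n = 1.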

recombinant human ACSS1 = target: T1, recombinant human ACSS1 (Homo sapiens, UniProt Q9NUB1); assay: TranScreener AMP biochemical assay of ACSS1 activity; settings: regardless of the substrate (acetate or propionate)
T1 sequence (Q9NUB1 38-689): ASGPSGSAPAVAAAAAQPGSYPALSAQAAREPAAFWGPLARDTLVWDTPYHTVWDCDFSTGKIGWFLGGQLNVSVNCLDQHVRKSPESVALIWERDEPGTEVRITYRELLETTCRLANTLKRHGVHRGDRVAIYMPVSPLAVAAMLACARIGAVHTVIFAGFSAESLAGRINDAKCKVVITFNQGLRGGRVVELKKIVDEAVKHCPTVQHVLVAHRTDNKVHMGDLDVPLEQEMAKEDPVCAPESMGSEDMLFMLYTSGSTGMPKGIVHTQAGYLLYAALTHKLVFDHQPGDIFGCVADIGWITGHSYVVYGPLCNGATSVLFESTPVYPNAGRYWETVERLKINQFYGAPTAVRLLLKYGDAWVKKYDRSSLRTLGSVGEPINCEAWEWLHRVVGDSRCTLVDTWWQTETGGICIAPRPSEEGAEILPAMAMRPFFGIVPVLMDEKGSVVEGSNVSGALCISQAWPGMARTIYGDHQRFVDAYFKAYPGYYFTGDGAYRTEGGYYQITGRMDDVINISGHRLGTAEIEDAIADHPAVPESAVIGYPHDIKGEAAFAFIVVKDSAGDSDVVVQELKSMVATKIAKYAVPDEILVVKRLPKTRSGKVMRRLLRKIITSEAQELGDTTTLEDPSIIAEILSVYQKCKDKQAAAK
Method in brief: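 Test compound was serially diluted in DMSO and added to ACSS1 (2 nM) or ACSS3 (25 nM). Acetate reaction: HEPES pH 7.4 buffer with 140 mM NaCl; final 5 mM acetate, 50 μM ATP, 5 μM CoA. Propionate reaction: HEPES/KCl/CHAPS buffer; final 5 mM propionate, 10 μM ATP, 100 μM CoA. Incubation 120 min, then AMP detected by terbium-antibody/tracer TR-FRET after 30 min. Percent inhibition was set against no-enzyme and DMSO controls.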

SKBr3 cells [4] = assay: 13C2-acetate labeling of palmitate in SKBr3 cells; format: cell-based, human; settings: SKBr3, 100 μM 13C2-acetate, 24 hr, N10 and H1 conditions
Method in brief: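 SKBr3 cells were grown 24 h in serum-like modified Eagle's medium with 100 μM 13C2-acetate, either in N10 (normoxia, 10% dialyzed FBS) or H1 (1% O2, 1% dialyzed FBS), with vehicle or test compound. Lipids were extracted with methanol/chloroform/PBS, saponified in 0.3 M KOH in 90% methanol at 70°C for 1 h, then hexane-extracted. Palmitate labeling was measured by C18 LC-MS; mean ± S.D., n = 3.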

potency relative to VY-3-249 (recombinant human ACSS2): ~30 fold
stability in mouse liver microsomal assay [3]: superior stability
SMILES: CCn1c(C(O)(c2ccccc2)c2ccccc2)nc2ccc(C(=O)NC[C@@H](C)O)cc21 [VY-3-135, (R)-1-ethyl-2-(hydroxydiphenylmethyl)-N-(2-hydroxypropyl)-1H-benzo[d]imidazole-6-carboxamide]
cell growth (BT474 cells): modest growth inhibition
acetate dependent labeling of palmitate by 13C2-acetate (Brpkp110 cells): efficiently blocked
tumor growth (Brpkp110 tumors; Brpkp110 (ACSS2 high), 100 mpk daily IP): marked inhibition
Ki67 staining of tumors (proliferation) (Brpkp110 tumors; Brpkp110 tumors): less proliferative
cell growth (SKBr3 cells [1]): modest growth inhibition
incorporation of 13C2-acetate into UDP-GlcNAc [2]: blocked incorporation
tumor regression by the end of the regimen (BT474 tumors; n = 5 mice per group): two of the tumors in VY-3-135 treated group were not palpable by the end of the regimen, with one tumor fully regressing
tumor growth (BT474 tumors; two weeks of treatment): completely abrogated tumor growth
inhibitory activity towards ACSS1 (recombinant human ACSS1): neither VY-3-249 nor VY-3-135 displayed any inhibitory activity
fatty acid (palmitate) synthesis from 13C2-acetate (SKBr3 cells [4]): completely blocked fatty acid synthesis from acetate
